Measurements gathered from unrelated publications.
Compare with care: the assays were run in different laboratories.

For `O=c1nc(N2CCN(CC3CCCCC3)CC2)sc2c([N+](=O)[O-])cc(C(F)(F)F)cc12`, the concentration was 139 ng/mL (CD-1 mouse, plasma; intravenous, 10 mg/kg, 4 h).
`CC(C)(O)c1ccccc1-c1ccc2[nH]c(/C=C/c3ccc(C(F)(F)F)cc3)nc2c1` gave an MRT of 91.4 h (male human, plasma; oral, 60 mg, single dose, fasted, healthy volunteers).
The concentration of `CC(C)(Nc1nc(-c2ccccn2)nc2ccccc12)c1ccccn1` is reported as 4230 ng/mL (female BALB/c mouse, plasma; oral, 50 mg/kg, 2 h).
The concentration of `CC(C)Oc1cccc(-c2cnc(N3CCC(C(N)=O)CC3)s2)c1` is reported as 0 nM (male Swiss mouse, brain; oral, 30 mg/kg, 12 h, single dose).
`CC(C)CN(C[C@@H](O)[C@H](Cc1ccccc1)NC(=O)O[C@H]1CO[C@H]2OCC[C@H]21)S(=O)(=O)c1ccc(N)cc1` has a concentration of 1.36 ng/g (BALB/c mouse, brain; intravenous, 2.5 mg/kg, 6 h).
`c1cnc2ccc(Nc3nc(NC4CC4)c4nc[nH]c4n3)cc2c1` has an MRT(0-t) of 6.8 h (human, plasma; oral, 400 mg/m², patients).
The half-life of `CC(C)(C)c1ccc(O)c(CN(Cc2cc(C(C)(C)C)ccc2O)C2CCC(NC(N)=O)CC2)c1` (centres unmarked) is reported as 10.1 h (male C57BL/6 mouse, brain; intraperitoneal, 25 mg/kg, single dose).
`O=C(O)C1CCN(c2ncc(-c3ccc4c(c3)OCCCO4)s2)CC1` has a concentration of 16000 ng/mL (male Swiss mouse, plasma; oral, 30 mg/kg, 4.98 min, single dose).
